A word on the inhibition: it is the drop in the measured response relative to a control, in per cent. A lower inhibition goes with a response near the control. Broadly, the IC50 is the point on the concentration scale where inhibition reaches its midpoint.

This note sets out measurements from ChEMBL document CHEMBL1144540, “Analgesic agents without gastric damage: design and synthesis of structurally simple benzenesulfonanilide-type cyclooxygenase-1-selective inhibitors” (Bioorg Med Chem, 2007).

Test [1] deals with T1, Prostaglandin G/H synthase 1 (Ovis aries) (UniProt P05979).
T1 sequence (whole entry): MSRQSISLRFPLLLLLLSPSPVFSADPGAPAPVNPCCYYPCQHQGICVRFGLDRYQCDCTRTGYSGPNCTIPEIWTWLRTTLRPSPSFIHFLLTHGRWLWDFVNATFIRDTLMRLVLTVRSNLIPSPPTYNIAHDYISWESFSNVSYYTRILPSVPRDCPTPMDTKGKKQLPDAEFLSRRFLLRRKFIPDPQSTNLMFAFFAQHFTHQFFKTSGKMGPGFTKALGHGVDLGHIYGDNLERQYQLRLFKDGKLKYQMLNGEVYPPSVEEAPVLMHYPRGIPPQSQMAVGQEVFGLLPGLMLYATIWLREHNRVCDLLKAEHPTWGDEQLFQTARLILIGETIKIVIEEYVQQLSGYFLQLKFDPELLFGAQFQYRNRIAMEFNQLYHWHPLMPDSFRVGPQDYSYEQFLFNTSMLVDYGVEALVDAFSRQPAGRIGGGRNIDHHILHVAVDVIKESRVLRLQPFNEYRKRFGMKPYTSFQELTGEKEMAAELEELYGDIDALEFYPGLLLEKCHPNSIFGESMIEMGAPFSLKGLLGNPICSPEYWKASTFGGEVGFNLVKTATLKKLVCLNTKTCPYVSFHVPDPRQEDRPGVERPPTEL
The test can be described thus: Inhibition of ovine COX1 at 100 uM. The procedure, abridged: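 Colorimetric ovine COX inhibitor screening kit, run per the supplier's protocol. […] Each experiment was run at least twice and the mean was reported.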

The test system of test [2] is Rattus norvegicus. The test is described as follows: Effect on gastric damage in rat assessed as induction of gastric ulcer at 10 mg/kg, po after 5 hrs. Set-up: dose 10 mg/kg. The settings on record: Stomach. The test is classed as functional, organism-based. The procedure, abridged:
(§1)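 Male rats, 170–200 g, given a single oral dose in 0.5% CMC vehicle (n = 3–5 per group). Ulcer lengths were measured in millimetres and summed to give an overall gastric damage score per rat. Data are means with SEM.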

Test [3] concerns the target T2, Prostaglandin G/H synthase 1 (Ovis aries, UniProt P05979).
T2 sequence (P05979 whole entry): T1 sequence (whole entry)
The test is described as follows: Inhibition of ovine COX1. The procedure, abridged:
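Colorimetric ovine COX inhibitor screening kit, run per the supplier's protocol. Each experiment was run at least twice and the mean was reported.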

For test [4], the system named is Rattus norvegicus. The test is described as follows: Effect on gastric damage in rat assessed as induction of gastric ulcer at 30 mg/kg, po after 5 hrs. It is filed as functional, organism-based. Details: dose 30 mg/kg. The settings on record: Stomach. In short, it runs like this: as §1

Active and inactive are the calls of the source. The calls are words filed in the database; no cut-off is given here.

In the case of `O=C(O)c1ccc(S(=O)(=O)Nc2ccc(C(F)(F)F)cc2)cc1`, the inhibition in test [1] stood at 0%.

Turning to `Cc1cc(C)cc(NS(=O)(=O)c2ccc(NS(C)(=O)=O)cc2)c1`, the inhibition in test [1] came to 0%. The same measure, in the same setting: for `Nc1ccc(S(=O)(=O)Nc2ccccc2Cl)cc1` the value was 53%; for `Nc1ccc(S(=O)(=O)Nc2cc(C(F)(F)F)cc(C(F)(F)F)c2)cc1`, 30%; for `Nc1ccc(S(=O)(=O)Nc2ccc(Br)cc2)cc1`, 23%. Still for that read-out and setting: for `CS(=O)(=O)Nc1ccc(S(=O)(=O)Nc2ccc(C(F)(F)F)cc2)cc1` the value was 8%; for `CS(=O)(=O)Nc1ccc(S(=O)(=O)Nc2ccc(Cl)cc2)cc1`, 11%.

`Cc1ccc(NS(=O)(=O)c2ccc([N+](=O)[O-])cc2)cc1` showed an inhibition in test [1] of 44%.

As for `COc1ccc(NS(=O)(=O)c2ccc([N+](=O)[O-])cc2)cc1`, the inhibition in test [1] is 0%. Still for that read-out and setting: as for `COc1ccc(NS(=O)(=O)c2ccc(C(=O)O)cc2)cc1`, the figure is 3%. On the same count and under the same terms, as for `Cc1cc(C)cc(NS(=O)(=O)c2ccc([N+](=O)[O-])cc2)c1`, the figure is 0%. `CN(c1ccccc1)S(=O)(=O)c1ccc(N)cc1` displayed an inhibition in test [1] of 48%. Consider `COc1ccc2c(c1)c(CC(=O)O)c(C)n2C(=O)c1ccc(Cl)cc1`, for which the result in test [2] was Active. Take `Cc1cccc(NS(=O)(=O)c2ccc([N+](=O)[O-])cc2)c1`: the inhibition in test [1] was found to be 3%. Molecule `Cc1cccc(NS(=O)(=O)c2ccc(NS(C)(=O)=O)cc2)c1` had an inhibition in test [1] of 3%. The same measure, in the same setting: as for `Cc1ccccc1NS(=O)(=O)c1ccc([N+](=O)[O-])cc1`, the figure is 0%. On the same count and under the same terms, as for `CS(=O)(=O)Nc1ccc(S(=O)(=O)Nc2cc(C(F)(F)F)cc(C(F)(F)F)c2)cc1`, the figure is 0%. With `Cc1cccc(NS(=O)(=O)c2ccc(C(=O)O)cc2)c1`, the inhibition in test [1] stood at 0%. In test [1], `CS(=O)(=O)Nc1ccc(S(=O)(=O)Nc2ccccc2)cc1` registered an inhibition of 0%. Still for that read-out and setting: for `Cc1cccc(NS(=O)(=O)c2ccc(N)cc2)c1` the value was 8%; for `COc1ccc(NS(=O)(=O)c2ccc(NS(C)(=O)=O)cc2)cc1`, 8%. On to `CN(c1ccc(Cl)cc1)S(=O)(=O)c1ccc(N)cc1`, for which the IC50 in test [3] worked out at 3.2 µM. The inhibition in test [1] stood at 78%. In test [1], `CN(c1ccc(C(F)(F)F)cc1)S(=O)(=O)c1ccc(N)cc1` gave an inhibition of 9%. In turn, `O=[N+]([O-])c1ccc(S(=O)(=O)Nc2ccc(C(F)(F)F)cc2)cc1` had an inhibition in test [1] of 1%. `Nc1ccc(S(=O)(=O)Nc2cccc(Cl)c2)cc1`: in test [1], the inhibition is 18%. Still for that read-out and setting: as for `Cc1cc(C)cc(NS(=O)(=O)c2ccc(N)cc2)c1`, the figure is 13%; as for `COc1ccc(N(C)S(=O)(=O)c2ccc(N)cc2)cc1`, 6%. In turn, `COc1cc(N)ccc1N(C)S(=O)(=O)c1ccc(Cl)cc1` came in with an IC50 in test [3] of 20 µM. Besides, the inhibition in test [1] was 73%.

Molecule `O=[N+]([O-])c1ccc(S(=O)(=O)Nc2cc(C(F)(F)F)cc(C(F)(F)F)c2)cc1` returned an inhibition in test [1] of 19%. The same measure, in the same setting: as for `O=C(O)c1ccc(S(=O)(=O)Nc2ccccc2)cc1`, the figure is 11%. In turn, `Nc1ccc(S(=O)(=O)Nc2ccc(Cl)cc2)cc1` had an IC50 in test [3] of 12 µM. The molecule further returned an inhibition in test [1] of 70%. Molecule `CCCN(c1ccc(Cl)cc1)S(=O)(=O)c1ccc(N)cc1` registered an inhibition in test [1] of 0%. Same read-out and setting: as for `Cc1ccc(N(C)S(=O)(=O)c2ccc(N)cc2)cc1`, the figure is 21%; as for `Cc1ccccc1NS(=O)(=O)c1ccc(N)cc1`, 5%; as for `Cc1ccccc1NS(=O)(=O)c1ccc(NS(C)(=O)=O)cc1`, 0%. In test [1], `Nc1ccc(S(=O)(=O)Nc2ccc(I)cc2)cc1` registered an inhibition of 18%. `CN(c1ccc(N)cc1)S(=O)(=O)c1ccc(Cl)cc1` yielded an IC50 in test [3] of 9.2 µM. In addition, the inhibition in test [1] is 68%.

On to `Cc1ccc(NS(=O)(=O)c2ccc(N)cc2)cc1`, for which the inhibition in test [1] amounted to 52%. The same measure, in the same setting: for `Nc1ccc(S(=O)(=O)Nc2ccccc2)cc1` the value was 0%; for `Nc1ccc(NS(=O)(=O)c2ccc(Cl)cc2)c(C(F)(F)F)c1`, 7%. On the same count and under the same terms, for `CN(c1ccc(F)cc1)S(=O)(=O)c1ccc(N)cc1` the value was 0%.

In test [1], `O=[N+]([O-])c1ccc(S(=O)(=O)Nc2ccc(Cl)cc2)cc1` came in with an inhibition of 6%. On the same count and under the same terms, as for `COc1cc(N)ccc1NS(=O)(=O)c1ccc(Cl)cc1`, the figure is 1%; as for `CCN(c1ccc(Cl)cc1)S(=O)(=O)c1ccc(N)cc1`, 10%; as for `Nc1ccc(S(=O)(=O)Nc2ccc(Cl)cc2Cl)cc1`, 6%. In turn, `CN(c1ccc(I)cc1)S(=O)(=O)c1ccc(N)cc1` yielded an inhibition in test [1] of 18%. As to `Cc1cc(N)ccc1N(C)S(=O)(=O)c1ccc(Cl)cc1`, in test [3], the IC50 was 26 µM. In addition, the inhibition in test [1] is 77%. In the case of `Nc1ccc(NS(=O)(=O)c2ccc(Cl)cc2)cc1`, the inhibition in test [1] came out at 3%. Same read-out and setting: as for `O=C(O)c1ccc(S(=O)(=O)Nc2cc(C(F)(F)F)cc(C(F)(F)F)c2)cc1`, the figure is 25%; as for `Cc1cc(N)ccc1NS(=O)(=O)c1ccc(Cl)cc1`, 7%. Molecule `CN(c1ccc(Cl)cc1)S(=O)(=O)c1cccc(N)c1` gave an inhibition in test [1] of 39%. Molecule `O=[N+]([O-])c1ccc(S(=O)(=O)Nc2ccccc2)cc1` came in with an inhibition in test [1] of 0%. On the same count and under the same terms, for `Nc1ccc(S(=O)(=O)Nc2ccc(C(F)(F)F)cc2)cc1` the value was 14%. The same measure, in the same setting: for `Nc1ccc(S(=O)(=O)Nc2ccc(F)cc2)cc1` the value was 15%; for `Cc1ccc(NS(=O)(=O)c2ccc(NS(C)(=O)=O)cc2)cc1`, 12%. On the same count and under the same terms, as for `Cc1ccccc1NS(=O)(=O)c1ccc(C(=O)O)cc1`, the figure is 21%.

As to `CC(=O)Oc1ccccc1C(=O)O`, the outcome in test [4] was Active.

In test [1], `CN(c1ccc(Br)cc1)S(=O)(=O)c1ccc(N)cc1` yielded an inhibition of 21%.
